Most compounds without a hit are left out; they make up all but 1.8% or so of the library.
PME-1 primary = blocks human protein phosphatase methylesterase 1; recombinant PME-1, FP-Rh probe fluorescence polarization; inhibition, % at 5.9 µM; actives 0.53% (n = 320,000);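 active = inhibition above the campaign mean of all compounds plus 3 SD, cut at about 26% in these data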;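 note: competitive labeling of PME-1 active site by serine hydrolase directed probe; 0% = PME-1 with DMSO and 100% = wells lacking PME-1 enzyme; inhibitors block probe labeling so polarization falls and inhibition rises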
TCR-CD3 inh = inhibitors of human TCR-CD3 interaction. TAMRA-labeled TCR probe fluorescence, biochemical. inhibition, % at 9.4 µM. actives 0.37% (n = 360,000); in the data active = inhibition above about 19%;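 note: recombinant mutant TCR 2C K166C tagged with TAMRA read by polarization; 0% = receptor in buffer alone and 100% = receptor with positive control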
ABHD4 inh = inhibits mouse alpha/beta hydrolase domain 4; inhibition, % at 8.92 µM; actives 0.54% (n = 370,000); Q8VD66; purified mABHD4, FP-Rh probe fluorescence polarization;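 active = inhibition exceeding the mean over every tested compound plus 3 SD, cut at about 30% in these data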;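 note: 0% = plate median of compound wells and 100% = S159A mutant with DMSO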
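Assay system: mouse ABHD4 enzyme, wild type / Also added: fluorescent activity-based probe FP-Rh / Doses: single nominal dose of 8.92 µM, 0.89% DMSO final / Timing: 45 min compound pre-incubation plus 60 min probe step, 25 °C / Signal: FP readout, ex 525 nm / em 598 nm / Control set: S159A mutant/DMSO as 100%, compound-well median as 0%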
SIAE inh = human SIAE inhibition, primary screen | SIAE FP-Rh probe binding, fluorescence polarization | inhibition, % at 9.66 µM | actives 0.69% (n = 370,000);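 active = inhibition above a cutoff: mean of compounds within the control limits plus 3 SD of those, cut at about 17% in these data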;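 note: 0% = plate median of compound wells and 100% = probe without SIAE protein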
HTRA1 inh = HTRA1 (human) protease inhibition. recombinant HTRA1, FP-rhodamine activity-based probe, fluorescence polarization. inhibition, % at 5.96 µM. AID 504803. actives 0.5% (n = 340,000); in the data active = inhibition above about 36%;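 note: 0% = enzyme with DMSO and 100% = wells lacking enzyme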
Target sequence (Q92743 whole entry, looked up): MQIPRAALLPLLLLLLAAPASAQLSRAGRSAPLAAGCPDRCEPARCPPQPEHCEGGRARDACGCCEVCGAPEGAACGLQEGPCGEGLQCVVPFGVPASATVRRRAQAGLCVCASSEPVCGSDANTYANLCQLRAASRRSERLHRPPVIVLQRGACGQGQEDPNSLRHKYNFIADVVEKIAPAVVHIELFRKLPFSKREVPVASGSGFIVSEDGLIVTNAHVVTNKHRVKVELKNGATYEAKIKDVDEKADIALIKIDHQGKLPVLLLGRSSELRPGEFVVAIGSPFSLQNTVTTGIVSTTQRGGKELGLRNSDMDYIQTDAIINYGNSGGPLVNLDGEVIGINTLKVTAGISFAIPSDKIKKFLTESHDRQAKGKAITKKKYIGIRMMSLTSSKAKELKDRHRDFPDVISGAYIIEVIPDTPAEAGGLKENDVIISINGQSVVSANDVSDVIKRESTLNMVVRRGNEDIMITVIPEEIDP
Fam108B inh = Fam108B inhibition, counter-screen for RBBP9 inhibitors; AID 1947; actives 0.33% (n = 300,000); recombinant Fam108B, FP-Rh probe fluorescence polarization; inhibition, % at 9.51 µM;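 active = inhibition above the screen mean inhibition plus 3 SD, computed separately per campaign, cut at about 18% in these data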;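 note: inhibitors lower polarization as less probe binds the enzyme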
HTRA1 conf = confirmation of human HTRA1 inhibitors. shares compounds with HTRA1 inh. recombinant HTRA1, FP-rhodamine activity-based probe, fluorescence polarization. inhibition, % at 5.96 µM. actives 66% (n = 1,600). AID 540248;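 active = mean inhibition over three repeats above a set limit taken from the earlier primary screen, cut at about 37% in these data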;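 note: 0% = HTRA1 with DMSO and 100% = wells lacking HTRA1; inhibitors block probe binding so polarization drops and inhibition rises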
The depositor's hits bear a star; nt = no result given.

SMILES	PME-1 primary	TCR-CD3 inh	ABHD4 inh	SIAE inh	HTRA1 inh	Fam108B inh	HTRA1 conf
COC(=O)CCC(=O)OC1(C)C(=O)C2=CN(c3ccc(OC)cc3)C(c3ccc(OC)cc3)=CC2=C(Br)C1=O (configuration not stated)	8.1	nt	nt	nt	52.8*	4.8	62.8*
COc1ccccc1Nc1ccc(N)cc1	-0.1	2.1	24.1	9.6	67.9*	5.6	55.5*
O=[N+]([O-])c1cc2c(cc1C=Nc1ccccc1)OCO2	4.1	nt	nt	nt	51.0*	4.8	4.4
NC(=S)N=Nc1c(O)[nH]c2ccc(F)cc12	6.5	-2.5	9.0	-4.4	6.7	2.1	nt
C=CCN1C(=O)[C@@H](CC(=O)NCc2cccs2)[C@]2(C(=O)OCC)CCCCC/C=C/12	nt	nt	0.5	10.7	nt	nt	nt
NC1=NC(=O)C(c2ccccc2)(c2ccccc2)S1	nt	4.1	-3.3	-2.8	0.3	nt	nt
COc1cc(/C=C(\C#N)C(=O)c2ccc(O)c(O)c2)cc(I)c1O	-24.3	23.1*	-6.2	-9.8	41.0*	-2.6	29.6
CCCC(=O)NC(c1ccc(C)cc1)c1ccc2cccnc2c1O (configuration not stated)	2.6	nt	nt	nt	45.4*	-5.5	58.4*
COc1ccccc1NC(=O)c1ccccc1NC(=O)c1ccccn1	nt	-3.4	-4.3	-5.5	-21.5	nt	nt
COc1ccc(C(=O)Oc2ccc3oc(=O)sc3c2)cc1	-2.2	1.3	-11.6	-24.6	45.4*	-0.1	6.4
O=C(N/N=C/c1sc(N2CCOCC2)nc1-c1ccccc1)c1cccc(S(=O)(=O)N2CCOCC2)c1	-7.5	-3.0	-5.8	-2.8	44.9*	15.1	119.0*
O=C1CCSc2cccc3cccc(c23)N1	-0.7	2.2	5.2	-4.4	-8.7	-0.5	nt
CCOC(=O)Cn1c(=O)oc2cc(S(=O)(=O)NCCCc3ccccc3)ccc21	-3.1	1.8	-0.6	1.0	-5.8	0.0	nt
CCCCC1=CC2=CC(=O)C(C)(OC(=O)CC)C(=O)C2=CN1CCc1c[nH]c2ccccc12 (configuration not stated)	-11.4	4.3	15.1	5.6	50.9*	3.5	36.3*
CCCCC(=O)NC(c1ccccc1OC)c1ccc2cccnc2c1O (configuration not stated)	3.5	-10.9	11.2	14.4	59.6*	4.3	52.1*
Cc1cccc(-n2c(-c3ccccc3)c[nH]c2=S)c1C	-1.1	6.0	9.2	9.3	-0.4	-2.7	nt
Cc1cc2ccccc2n1CCNC(=O)C1CCCCC1	-0.3	15.6	11.6	-5.7	36.3*	-4.9	0.8
COc1ccc(NC(=O)c2ccccc2NS(=O)(=O)c2ccc(C)cc2)c([N+](=O)[O-])c1	13.4	-9.0	0.7	-0.1	-9.4	5.9	nt
NC(=O)/C(=N\OC(=O)c1ccco1)c1nc(-c2ccc(Br)cc2)cs1	-50.1	3.8	13.7	-41.4	66.5*	-5.2	46.9*
S=c1[nH]nc(COc2ccccc2)n1/N=C/c1ccccc1Br	9.4	-4.0	-2.8	0.8	-17.0	3.9	nt
CCCC(=O)NC(c1cccc([N+](=O)[O-])c1)c1ccc2cccnc2c1O (configuration not stated)	nt	0.7	17.4	9.1	22.1	nt	nt
CCCC(=O)NC(c1ccc(Cl)cc1Cl)c1ccc2cccnc2c1O (configuration not stated)	-0.8	-10.7	17.5	14.6	53.0*	0.1	56.0*
Cc1cc(N=Nc2ccc(C)c(N=Nc3cc(C)c(N)cc3N)c2)c(N)cc1N	8.8	2.4	26.7	10.6	76.8*	10.0	73.7*
CCCC(=O)NC(c1ccc(Cl)cc1)c1ccc2cccnc2c1O (configuration not stated)	2.2	-8.3	17.8	13.4	46.4*	-1.6	48.4*
Nc1cc(N)c(OCC(F)(F)F)cc1OCC(F)(F)F	14.5	nt	nt	nt	47.9*	9.9	34.2
SMILES	PME-1 primary	TCR-CD3 inh	ABHD4 inh	SIAE inh	HTRA1 inh	Fam108B inh	HTRA1 conf
CCN(CC)c1ccc(C(NC(=O)C(C)C)c2ccc3cccnc3c2O)cc1 (configuration not stated)	nt	-9.9	5.5	15.4	56.2*	nt	61.0*
CCCCC(=O)NC(c1ccc(Cl)cc1)c1ccc2cccnc2c1O (configuration not stated)	-7.3	-3.5	13.9	13.4	40.3*	-3.3	44.0*
Cc1ccc(Nc2nc(-c3c(C)nc4ncccn34)cs2)cc1	8.8	-1.9	18.5	4.5	6.4	11.0	nt
CCOC(=O)c1ccc(Nc2nc(C(=O)OCC)nc3ccccc23)cc1	-29.8	5.5	-30.1	-46.4	-53.5	-18.6	nt
CCS(=O)(=O)NCc1ccc2[nH]c3c(c2c1)CCCC3	15.6	nt	nt	nt	nt	5.7	nt
CCc1noc(C)c1C(=O)Oc1ccc(N(C)S(=O)(=O)c2ccccc2)cc1	1.8	-13.5	-12.6	5.0	36.4*	-2.4	29.8
C=C1CCC[C@]2(C)C[C@H]3OC(=O)C(CNCCN(C)C)[C@H]3CC12 (some centres not stated)	-2.7	1.6	1.5	6.2	8.5	-1.9	nt
CC1(OC(=O)C2CCCC2)C(=O)C=C2C=C(c3ccsc3)N(CCc3c[nH]c4ccccc34)C=C2C1=O (configuration not stated)	4.3	nt	nt	nt	36.2*	1.7	16.9
CC(=O)OC(C)C1C2=C(C(=O)CC1(C)O)C(=O)c1c(ccc(-c3ccc4c(c3O)C(=O)C3=C(C4=O)C(C(C)OC(C)=O)C(C)(O)CC3=O)c1O)C2=O (configuration not stated)	nt	0.0	47.3*	0.9	47.8*	nt	86.7*
CCCCC(=O)NC(c1ccc(N(C)C)cc1)c1ccc2cccnc2c1O (configuration not stated)	-2.7	2.9	19.5	13.8	46.4*	3.9	61.0*
CCOC(=O)[C@]12CCCC=C1N(Cc1ccc(OC)cc1)C(=O)[C@@H]2CC(=O)NCc1cccc2ccccc12	nt	nt	-20.6	2.9	nt	nt	nt
CC(CCN1CCC(C(O)(c2ccccc2)c2ccccc2)CC1)Oc1cccc(Cl)c1 (configuration not stated)	nt	nt	14.6	-3.6	nt	nt	nt
CCOc1ccc2nc3cc(N=Nc4ccc(N)nc4N)ccc3c(N)c2c1	nt	nt	nt	nt	46.9*	nt	69.9*
O=C(OCC(=O)N1CCCCC1)c1cc2ccccc2cc1O	2.6	-4.9	-3.9	-2.2	-5.6	0.9	nt
O=C(Nc1nc2ncccn2c1-c1ccc(F)c(F)c1)C1CC1	nt	nt	-0.1	-1.9	nt	nt	nt
O=C1C=CC(=O)N1c1ccc(Nc2ccccc2)cc1	nt	-25.2	21.1	6.9	52.6*	nt	17.9
O=c1[nH]cnc2scc(-c3ccc(Br)cc3)c12	-0.5	3.2	1.9	7.9	-11.9	-5.2	nt

Assay outcomes deposited in PubChem BioAssay by The Scripps Research Institute Molecular Screening Center.
